In ChEMBL document CHEMBL3259775, “Towards the development of 5-HT₇ ligands combining serotonin-like and arylpiperazine moieties” (Eur J Med Chem, 2014):
Activity calls are given as the source filed them. The rule behind the calls is not given here.

Key:
[1] = target: T1, 5-hydroxytryptamine receptor 7 (Homo sapiens, UniProt P34969); assay: Displacement of [3H]5-HT from human 5-HT7 receptor expressed in HEK293 cells at 10^-7 mol/L after 30 mins by microbeta counting analysis; type: cell-based
[2] = target: T1, 5-hydroxytryptamine receptor 7; assay: Displacement of [3H]5-HT from human 5-HT7 receptor expressed in HEK293 cells at 10^-5 mol/L after 30 mins by microbeta counting analysis; type: cell-based
Summary of the method: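 Membranes incubated 30 min at 25 °C with 5 nmol/L [3H]5-HT in 50 mM Tris-HCl pH 7.4 containing pargyline, CaCl2 and ascorbic acid, with the test compound at a single fixed concentration. Non-specific binding with 100 µM cold 5-HT; separation by filtration; result reported as % displacement.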

[3] = target: 5-hydroxytryptamine receptor 5A (Homo sapiens) (UniProt P47898); assay: Displacement of [3H]LSD from human recombinant 5-HT5A receptor expressed in HEK293 cells at 1 uM after 120 mins by scintillation counting analysis relative to control; type: cell-based
[4] = target: 5-hydroxytryptamine receptor 1D (Rattus norvegicus) (UniProt P28565); assay: Binding affinity to rat recombinant 5-HT1D receptor expressed in CHO cells at 1 uM by radioligand displacement assay relative to control; type: cell-based
[5] = target: T1, 5-hydroxytryptamine receptor 7; assay: Displacement of [3H]5-HT from human 5-HT7 receptor expressed in HEK293 cells after 30 mins by microbeta counting analysis; type: cell-based
[6] = target: T2, 5-hydroxytryptamine receptor 2C (Homo sapiens) (UniProt P28335); assay: Binding affinity to human recombinant 5-HT2C receptor expressed in HEK293 cells at 1 uM after 30 mins by radioligand displacement assay relative to control; type: cell-based
T2 sequence (whole entry): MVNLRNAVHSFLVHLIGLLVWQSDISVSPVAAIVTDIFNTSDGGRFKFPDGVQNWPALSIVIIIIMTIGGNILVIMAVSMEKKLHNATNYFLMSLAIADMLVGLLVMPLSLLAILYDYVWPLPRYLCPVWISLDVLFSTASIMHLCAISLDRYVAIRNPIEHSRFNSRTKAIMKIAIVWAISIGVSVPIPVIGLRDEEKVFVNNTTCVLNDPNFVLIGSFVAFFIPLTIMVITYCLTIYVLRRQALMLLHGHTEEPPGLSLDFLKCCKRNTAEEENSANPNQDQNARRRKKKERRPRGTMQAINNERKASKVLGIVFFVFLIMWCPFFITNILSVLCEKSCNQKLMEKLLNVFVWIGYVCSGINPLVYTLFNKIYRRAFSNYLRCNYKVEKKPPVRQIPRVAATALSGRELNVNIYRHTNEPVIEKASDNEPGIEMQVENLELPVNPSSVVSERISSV

[7] = target: T3, 5-hydroxytryptamine receptor 1A (Homo sapiens) (UniProt P08908); assay: Displacement of [3H]-8-OH-DPAT from human recombinant 5-HT1A receptor expressed in HEK293 cells at 1 uM by scintillation counting analysis relative to control; type: cell-based
T3 sequence (whole entry): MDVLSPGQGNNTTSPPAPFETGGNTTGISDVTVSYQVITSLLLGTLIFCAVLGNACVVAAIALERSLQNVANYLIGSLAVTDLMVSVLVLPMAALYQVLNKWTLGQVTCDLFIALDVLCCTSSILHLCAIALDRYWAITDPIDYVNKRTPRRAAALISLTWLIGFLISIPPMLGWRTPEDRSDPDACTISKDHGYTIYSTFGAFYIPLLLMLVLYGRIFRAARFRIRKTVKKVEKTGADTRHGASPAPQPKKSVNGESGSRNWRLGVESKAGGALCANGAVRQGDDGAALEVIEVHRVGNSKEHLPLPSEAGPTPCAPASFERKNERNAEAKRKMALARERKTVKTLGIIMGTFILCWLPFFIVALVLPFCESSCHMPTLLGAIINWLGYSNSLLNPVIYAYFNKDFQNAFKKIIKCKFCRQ

[8] = target: 5-hydroxytryptamine receptor 4 (Homo sapiens) (UniProt Q13639); assay: Binding affinity to human recombinant 5-HT4E receptor expressed in CHO cells at 1 uM after 30 mins by radioligand displacement assay relative to control; type: cell-based
[9] = target: T1, 5-hydroxytryptamine receptor 7; assay: Binding affinity to human recombinant 5-HT7 receptor expressed in CHO cells after 30 mins by radioligand displacement assay; type: cell-based
Summary of the method: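 Membranes from receptor-expressing cells harvested at 80% confluence, homogenised and pelleted at 48,000 × g for 90 min, then protein-quantified by Bradford. Competition with 5 nmol/L [3H]5-HT and test compound for 30 min at 25 °C in 50 mM Tris-HCl pH 7.4 containing pargyline, 4 mmol/L CaCl2 and 0.05% ascorbic acid. Non-specific binding measured with excess cold 5-HT; bound radioligand separated by filtration. Ki derived from IC50 by Cheng-Prusoff; mean of four determinations in duplicate.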

[10] = target: 5-hydroxytryptamine receptor 2B (Homo sapiens) (UniProt P41595); assay: Binding affinity to human recombinant 5-HT2B receptor expressed in CHO cells at 1 uM by radioligand displacement assay relative to control; type: cell-based
[11] = target: 5-hydroxytryptamine receptor 1B (Homo sapiens) (UniProt P28222); assay: Binding affinity to recombinant human 5-HT1B receptor expressed in CHO cells at 1 uM by radioligand displacement assay relative to control; type: cell-based
[12] = target: 5-hydroxytryptamine receptor 2A (Homo sapiens) (UniProt P28223); assay: Binding affinity to human recombinant 5-HT2A receptor expressed in HEK293 cells at 1 uM by radioligand displacement assay relative to control; type: cell-based
[13] = target: T4, 5-hydroxytryptamine receptor 3A (Homo sapiens) (UniProt P46098); assay: Binding affinity to human 5-HT3 receptor at 1 uM by radioligand displacement assay relative to control
T4 sequence (whole entry): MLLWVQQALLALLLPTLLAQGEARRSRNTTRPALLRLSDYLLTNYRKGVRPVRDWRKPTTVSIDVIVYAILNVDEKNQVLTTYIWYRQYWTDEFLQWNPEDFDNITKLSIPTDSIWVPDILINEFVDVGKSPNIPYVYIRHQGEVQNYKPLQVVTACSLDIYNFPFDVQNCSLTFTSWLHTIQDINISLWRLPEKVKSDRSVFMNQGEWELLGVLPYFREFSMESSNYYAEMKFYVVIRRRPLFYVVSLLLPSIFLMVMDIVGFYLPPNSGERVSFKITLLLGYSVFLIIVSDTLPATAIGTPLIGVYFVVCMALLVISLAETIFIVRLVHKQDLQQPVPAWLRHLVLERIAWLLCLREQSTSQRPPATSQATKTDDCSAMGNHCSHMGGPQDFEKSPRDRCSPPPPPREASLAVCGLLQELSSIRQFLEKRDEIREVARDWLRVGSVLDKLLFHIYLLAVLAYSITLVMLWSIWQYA

[14] = target: 5-hydroxytryptamine receptor 6 (Homo sapiens) (UniProt P50406); assay: Binding affinity to human recombinant 5-HT6 receptor expressed in CHO cells at 1 uM after 30 mins by radioligand displacement assay relative to control; type: cell-based
[15] = target: T1, 5-hydroxytryptamine receptor 7; assay: Antagonist activity at human 5-HT7 receptor expressed in CHO cells assessed as residual 5-HT-stimulated cAMP accumulation at 1 uM relative to control
[16] = target: T1, 5-hydroxytryptamine receptor 7; assay: Antagonist activity at human 5-HT7 receptor expressed in CHO cells assessed as inhibition of 5-HT-stimulated cAMP accumulation by Cheng-Prusoff method; type: functional, cell-based
[17] = target: T1, 5-hydroxytryptamine receptor 7; assay: Agonist activity at human 5-HT7 receptor expressed in CHO cells assessed as stimulation of cAMP accumulation up to 10^-5 M; type: functional, cell-based
[18] = target: T1, 5-hydroxytryptamine receptor 7; assay: Antagonist activity at human 5-HT7 receptor expressed in CHO cells assessed as inhibition of 5-HT-stimulated cAMP accumulation; type: functional, cell-based

5-hydroxytryptamine receptor 1B (Homo sapiens), sequence (P28222 whole entry): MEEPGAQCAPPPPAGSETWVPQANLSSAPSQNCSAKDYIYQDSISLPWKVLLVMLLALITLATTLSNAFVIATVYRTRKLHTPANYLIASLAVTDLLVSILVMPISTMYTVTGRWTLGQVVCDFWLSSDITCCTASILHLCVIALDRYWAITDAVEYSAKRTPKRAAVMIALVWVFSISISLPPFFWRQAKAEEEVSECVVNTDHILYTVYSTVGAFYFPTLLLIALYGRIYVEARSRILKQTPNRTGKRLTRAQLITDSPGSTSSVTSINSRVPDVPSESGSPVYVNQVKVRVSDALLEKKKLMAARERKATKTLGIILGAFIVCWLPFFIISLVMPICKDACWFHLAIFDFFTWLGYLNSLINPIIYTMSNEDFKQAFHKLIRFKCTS
5-hydroxytryptamine receptor 2B (Homo sapiens), sequence (P41595 whole entry): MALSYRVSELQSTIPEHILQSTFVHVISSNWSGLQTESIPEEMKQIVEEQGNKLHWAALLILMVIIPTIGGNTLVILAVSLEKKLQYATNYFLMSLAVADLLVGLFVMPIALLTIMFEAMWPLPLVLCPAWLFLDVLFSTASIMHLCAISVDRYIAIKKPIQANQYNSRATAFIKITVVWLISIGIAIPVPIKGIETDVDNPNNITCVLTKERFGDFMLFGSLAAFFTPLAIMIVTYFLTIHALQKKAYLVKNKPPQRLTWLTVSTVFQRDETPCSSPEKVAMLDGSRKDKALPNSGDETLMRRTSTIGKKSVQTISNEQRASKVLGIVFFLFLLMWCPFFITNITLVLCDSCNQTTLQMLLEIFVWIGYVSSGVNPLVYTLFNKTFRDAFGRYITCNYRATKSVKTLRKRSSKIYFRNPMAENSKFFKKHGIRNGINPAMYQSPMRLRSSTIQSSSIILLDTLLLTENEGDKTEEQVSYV
T1 sequence (P34969 whole entry): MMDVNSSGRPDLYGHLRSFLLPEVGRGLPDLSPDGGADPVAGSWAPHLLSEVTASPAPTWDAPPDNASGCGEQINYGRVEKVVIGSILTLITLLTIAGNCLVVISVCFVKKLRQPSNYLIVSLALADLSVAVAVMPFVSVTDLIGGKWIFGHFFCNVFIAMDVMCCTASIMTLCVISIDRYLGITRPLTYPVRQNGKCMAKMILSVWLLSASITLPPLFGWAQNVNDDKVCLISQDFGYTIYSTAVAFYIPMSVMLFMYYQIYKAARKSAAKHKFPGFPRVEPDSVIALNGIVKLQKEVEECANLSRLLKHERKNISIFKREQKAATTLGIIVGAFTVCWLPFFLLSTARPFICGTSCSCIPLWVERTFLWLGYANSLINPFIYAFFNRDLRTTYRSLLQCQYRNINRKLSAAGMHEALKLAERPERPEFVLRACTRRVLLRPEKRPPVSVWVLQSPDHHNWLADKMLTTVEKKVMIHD
5-hydroxytryptamine receptor 6 (Homo sapiens), sequence (P50406 whole entry): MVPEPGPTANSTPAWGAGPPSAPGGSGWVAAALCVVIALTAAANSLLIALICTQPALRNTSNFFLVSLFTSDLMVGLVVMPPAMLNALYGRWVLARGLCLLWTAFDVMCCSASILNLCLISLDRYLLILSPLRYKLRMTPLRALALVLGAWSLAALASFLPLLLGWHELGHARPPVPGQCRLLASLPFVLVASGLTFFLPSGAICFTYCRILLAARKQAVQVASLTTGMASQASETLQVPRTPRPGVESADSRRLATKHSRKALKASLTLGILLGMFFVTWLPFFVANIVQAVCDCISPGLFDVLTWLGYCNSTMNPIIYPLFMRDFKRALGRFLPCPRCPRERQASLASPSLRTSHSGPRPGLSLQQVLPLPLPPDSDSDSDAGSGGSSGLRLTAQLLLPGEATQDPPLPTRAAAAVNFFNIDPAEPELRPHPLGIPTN
5-hydroxytryptamine receptor 4 (Homo sapiens), sequence (Q13639 whole entry): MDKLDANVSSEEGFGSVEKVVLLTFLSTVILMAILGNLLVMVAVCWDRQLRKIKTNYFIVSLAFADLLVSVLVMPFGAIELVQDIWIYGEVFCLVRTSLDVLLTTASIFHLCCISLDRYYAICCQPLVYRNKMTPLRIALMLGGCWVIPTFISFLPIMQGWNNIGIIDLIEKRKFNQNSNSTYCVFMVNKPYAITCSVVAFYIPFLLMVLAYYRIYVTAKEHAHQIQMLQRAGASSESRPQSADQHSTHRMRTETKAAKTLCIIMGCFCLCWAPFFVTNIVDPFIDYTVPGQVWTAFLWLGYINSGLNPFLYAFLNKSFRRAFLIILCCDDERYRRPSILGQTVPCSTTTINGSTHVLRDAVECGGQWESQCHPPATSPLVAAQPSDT
5-hydroxytryptamine receptor 5A (Homo sapiens), sequence (P47898 whole entry): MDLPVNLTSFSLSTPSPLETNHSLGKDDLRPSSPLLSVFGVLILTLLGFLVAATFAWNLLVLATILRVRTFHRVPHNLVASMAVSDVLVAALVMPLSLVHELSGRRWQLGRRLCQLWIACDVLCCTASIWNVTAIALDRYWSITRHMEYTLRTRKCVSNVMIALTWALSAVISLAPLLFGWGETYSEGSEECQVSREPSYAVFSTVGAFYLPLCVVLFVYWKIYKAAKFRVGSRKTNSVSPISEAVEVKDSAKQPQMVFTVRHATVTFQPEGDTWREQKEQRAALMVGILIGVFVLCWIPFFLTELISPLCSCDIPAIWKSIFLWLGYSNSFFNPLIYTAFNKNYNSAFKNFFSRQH
5-hydroxytryptamine receptor 1D (Rattus norvegicus), sequence (P28565 whole entry): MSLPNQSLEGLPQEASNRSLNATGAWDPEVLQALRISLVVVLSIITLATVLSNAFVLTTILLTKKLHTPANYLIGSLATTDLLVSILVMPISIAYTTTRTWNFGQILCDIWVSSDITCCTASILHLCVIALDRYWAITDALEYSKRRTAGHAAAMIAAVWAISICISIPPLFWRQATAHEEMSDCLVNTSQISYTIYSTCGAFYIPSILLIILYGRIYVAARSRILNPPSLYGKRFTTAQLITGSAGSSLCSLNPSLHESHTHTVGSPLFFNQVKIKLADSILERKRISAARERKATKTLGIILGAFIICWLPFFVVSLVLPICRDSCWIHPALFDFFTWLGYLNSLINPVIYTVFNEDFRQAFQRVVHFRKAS
5-hydroxytryptamine receptor 2A (Homo sapiens), sequence (P28223 whole entry): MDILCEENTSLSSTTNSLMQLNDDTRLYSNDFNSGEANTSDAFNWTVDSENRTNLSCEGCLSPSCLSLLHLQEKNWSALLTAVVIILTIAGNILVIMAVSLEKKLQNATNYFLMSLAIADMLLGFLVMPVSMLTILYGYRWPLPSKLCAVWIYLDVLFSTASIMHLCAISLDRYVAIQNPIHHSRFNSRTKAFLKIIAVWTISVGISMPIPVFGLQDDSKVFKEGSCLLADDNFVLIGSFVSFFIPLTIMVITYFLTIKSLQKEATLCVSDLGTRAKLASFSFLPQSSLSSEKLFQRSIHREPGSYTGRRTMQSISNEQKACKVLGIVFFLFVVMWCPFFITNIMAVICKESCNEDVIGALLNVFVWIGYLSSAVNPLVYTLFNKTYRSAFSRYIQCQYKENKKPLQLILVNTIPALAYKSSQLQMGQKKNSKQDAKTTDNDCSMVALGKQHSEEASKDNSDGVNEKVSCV

| Ki [5] [nM] | % serotonin response [15] [%] | Activity [17] | IC50 [18] [nM] | SMILES | inhibition [1] [%] | inhibition [2] [%] | inhibition [3] [%] | inhibition [4] [%] | inhibition [6] [%] | inhibition [7] [%] | inhibition [8] [%] | Ki [9] [nM] | inhibition [10] [%] | inhibition [11] [%] | inhibition [12] [%] | inhibition [13] [%] | inhibition [14] [%] | Kb [16] [nM] |
| --- | --- | --- | --- | --- | --- | --- | --- | --- | --- | --- | --- | --- | --- | --- | --- | --- | --- | --- |
| – | – | – | – | Oc1ccc2[nH]cc(CCN3CCN(c4ccc(-c5ccccc5)cc4)CC3)c2c1 | 10 | 32 | – | – | – | – | – | – | – | – | – | – | – | – |
| – | – | – | – | CCCCN1CCN(CCc2c[nH]c3ccc(O)cc23)CC1 | -9 | – | – | – | – | – | – | – | – | – | – | – | – | – |
| 20 | 49 | – | – | CN(CCCN1CCN(c2ccccc2)CC1)c1cccc(O)c1 | – | – | 49 | 18 | 42 | 101 | -5 | 20 | 75 | 9 | 79 | 5 | 21 | – |
| 30 | 39 | inactive | 540 | CN(CCCCN1CCN(c2ccccc2)CC1)c1cccc(O)c1 | – | – | – | – | – | – | – | – | – | – | – | – | – | 57 |
| – | – | – | – | Oc1ccc2[nH]cc(CCN3CCN(C4CCCC4)CC3)c2c1 | 1 | – | – | – | – | – | – | – | – | – | – | – | – | – |
| 8.1 | – | – | – | CN(C(=O)CCCCCN1CCN(c2cccc3ccccc23)CC1)c1cccc(O)c1 | – | – | 70 | 100 | 98 | 99 | 16 | 8.1 | 101 | 69 | 99 | 6 | 71 | – |
| – | – | – | – | CN1C[C@@H](NS(=O)(=O)N(C)C)C[C@@H]2c3cccc4c3c(cn4C)C[C@H]21 | – | – | – | – | – | – | – | – | – | – | – | – | – | 16 |

| SMILES | Ki [5] [nM] | % serotonin response [15] [%] | Activity [17] | IC50 [18] [nM] | inhibition [1] [%] | inhibition [2] [%] | inhibition [3] [%] | inhibition [4] [%] | inhibition [6] [%] | inhibition [7] [%] | inhibition [8] [%] | Ki [9] [nM] | inhibition [10] [%] | inhibition [11] [%] | inhibition [12] [%] | inhibition [13] [%] | inhibition [14] [%] | Kb [16] [nM] |
| --- | --- | --- | --- | --- | --- | --- | --- | --- | --- | --- | --- | --- | --- | --- | --- | --- | --- | --- |
| Oc1ccc2[nH]cc(CCN3CCN(c4cccc5ccccc45)CC3)c2c1 | 11.6 | – | – | – | – | – | 94 | 99 | 98 | 100 | 7 | 11.6 | 98 | 74 | 100 | 15 | 76 | – |
| Oc1ccc2[nH]cc(CCN3CCN(c4ccccc4)CC3)c2c1 | 63.1 | – | – | – | – | – | 56 | 60 | 66 | 95 | 17 | 63.1 | 98 | 11 | 97 | 1 | 18 | – |
